Activity calls are given as the source filed them. No cut-off for these calls is given here.
Columns and labels:
[1] = molecular target: Dickkopf-related protein 1/Low-density lipoprotein receptor-related protein 6 (Homo sapiens) (UniProt O94907+O75581); assay: Inhibition of DKK1/LRP6 (unknown origin) expressed in HEK293 cells assessed as inhibition of DKK1/LRP6 interaction at 100 uM after 2 hrs by immunofluorescence method; assay type: cell-based
Outline: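 HEK-293 cells stably overexpressing LRP6, sub-confluent, incubated 2 h at 4 °C with DKK1 conditioned medium plus compound or DMSO. Fixed in 3% paraformaldehyde, blocked in PBS/0.1% BSA, stained with rabbit anti-DKK1 and Alexa488 secondary; DAPI nuclei. Surface DKK1 fluorescence quantified over 750 cells as % DKK1 binding; three independent experiments in duplicate.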

[2] = Cytotoxicity against mouse primary cortical neurons assessed as viable cells at 10 uM after 24 hrs by MTT assay; assay type: cell-based, Cerebral cortex neuron; settings: for viability at 24 h, 10 µM: primary cortical neurons, read-out: Activity
Outline: (§1)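 Primary mouse cortical neurons seeded at 25,000 or 15,000 cells/well and grown 6 days at 37 °C, 5% CO2. Test compound was then added in fresh medium (final DMSO 0.1%) for 24 h at 37 °C. MTT (2.5 mg/ml in PBS) was added for 4 h. Formazan was extracted with isopropanol/HCl and absorbance read at 545 nm. Read-out is % viable cells.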

[3] = Cytotoxicity against mouse primary cortical neurons assessed viable cells at 100 uM after 24 hrs by MTT assay; assay type: cell-based, Cerebral cortex neuron; settings: for viability at 24 h, 100 µM: primary cortical neurons, read-out: Activity; outline: as §1
[4] = molecular target: Dickkopf-related protein 1/Lrp6 (Mus musculus) (UniProt O54908+O88572); assay: Inhibition of DKK1-LRP6 interactions in mouse cortical neurons assessed as inhibition of prostaglandinJ2-induced tau phosphorylation at Ser396 residue at 10 uM for 1 hr by western bloting
Sequence of Dickkopf-related protein 1/Lrp6 (Mus musculus) (O88572 whole entry, looked up, one chain of several): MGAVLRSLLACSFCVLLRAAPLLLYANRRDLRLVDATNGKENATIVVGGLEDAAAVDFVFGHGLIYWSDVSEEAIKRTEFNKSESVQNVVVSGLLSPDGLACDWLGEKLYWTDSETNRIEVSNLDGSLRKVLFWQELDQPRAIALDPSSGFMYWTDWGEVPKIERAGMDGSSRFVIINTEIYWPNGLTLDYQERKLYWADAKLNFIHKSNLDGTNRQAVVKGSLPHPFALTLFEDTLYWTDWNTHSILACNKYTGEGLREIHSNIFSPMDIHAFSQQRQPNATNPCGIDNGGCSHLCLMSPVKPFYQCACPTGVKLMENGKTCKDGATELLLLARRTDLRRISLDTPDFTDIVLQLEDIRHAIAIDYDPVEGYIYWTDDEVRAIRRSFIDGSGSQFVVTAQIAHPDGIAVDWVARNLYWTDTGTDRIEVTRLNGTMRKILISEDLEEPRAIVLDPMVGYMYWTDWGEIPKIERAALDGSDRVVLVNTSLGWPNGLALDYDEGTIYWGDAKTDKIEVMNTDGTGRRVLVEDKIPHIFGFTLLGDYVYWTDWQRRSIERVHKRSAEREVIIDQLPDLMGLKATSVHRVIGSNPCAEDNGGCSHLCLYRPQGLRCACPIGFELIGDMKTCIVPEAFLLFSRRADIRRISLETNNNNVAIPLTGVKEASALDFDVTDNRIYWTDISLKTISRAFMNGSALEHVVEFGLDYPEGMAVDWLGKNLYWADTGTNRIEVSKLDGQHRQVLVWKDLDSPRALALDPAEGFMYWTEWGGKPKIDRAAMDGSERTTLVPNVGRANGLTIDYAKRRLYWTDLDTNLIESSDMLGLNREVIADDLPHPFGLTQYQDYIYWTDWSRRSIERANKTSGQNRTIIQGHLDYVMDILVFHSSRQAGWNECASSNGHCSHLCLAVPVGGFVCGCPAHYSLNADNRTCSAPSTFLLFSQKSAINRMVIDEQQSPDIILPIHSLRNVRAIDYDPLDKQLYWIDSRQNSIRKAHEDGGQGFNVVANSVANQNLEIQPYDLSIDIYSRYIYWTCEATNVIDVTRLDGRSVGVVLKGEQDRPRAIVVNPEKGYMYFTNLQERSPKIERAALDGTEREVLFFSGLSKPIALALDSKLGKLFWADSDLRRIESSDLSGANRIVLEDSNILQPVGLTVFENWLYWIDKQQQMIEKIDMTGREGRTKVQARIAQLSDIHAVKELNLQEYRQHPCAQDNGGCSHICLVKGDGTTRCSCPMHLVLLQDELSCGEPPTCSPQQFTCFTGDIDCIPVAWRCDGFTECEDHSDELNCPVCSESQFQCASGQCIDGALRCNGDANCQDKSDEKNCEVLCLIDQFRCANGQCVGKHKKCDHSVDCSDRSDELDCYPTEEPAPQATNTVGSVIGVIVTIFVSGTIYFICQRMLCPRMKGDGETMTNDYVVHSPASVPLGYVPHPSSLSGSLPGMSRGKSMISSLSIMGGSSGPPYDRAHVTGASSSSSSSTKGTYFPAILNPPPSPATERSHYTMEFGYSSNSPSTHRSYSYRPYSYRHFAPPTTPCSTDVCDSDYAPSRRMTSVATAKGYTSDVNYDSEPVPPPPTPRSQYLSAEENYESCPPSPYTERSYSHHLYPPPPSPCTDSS
Outline: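 Primary mouse cortical neurons treated 1 h at 37 °C with 20 µM PGJ2 plus compound or DMSO. Lysed at 4 °C in Tris/NaCl/EDTA/Triton buffer, pH 7.6, with protease and phosphatase inhibitors; protein measured by Bradford. SDS-PAGE western blot probed with anti-pSer396 tau (1:1000, overnight, 4 °C) and anti-actin; ECL detection. Densitometry normalized to actin; three independent experiments, mean SD.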

[5] = molecular target: T1, Dickkopf-related protein 1 (Mus musculus, UniProt O54908); assay: Inhibition of mouse DKK1 assessed as inhibition of DKK1-alkaline phophatase binding to LRP5 transfected in HEK293 cells; assay type: cell-based
T1 sequence (O54908 whole entry): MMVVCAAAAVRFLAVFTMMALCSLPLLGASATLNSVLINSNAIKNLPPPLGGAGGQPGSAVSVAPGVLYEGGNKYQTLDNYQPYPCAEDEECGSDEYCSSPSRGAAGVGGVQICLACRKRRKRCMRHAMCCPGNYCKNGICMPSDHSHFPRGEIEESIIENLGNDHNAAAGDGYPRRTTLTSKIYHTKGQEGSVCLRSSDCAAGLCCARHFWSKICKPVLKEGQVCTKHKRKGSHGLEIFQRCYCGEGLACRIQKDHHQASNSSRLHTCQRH

Sequence of Dickkopf-related protein 1/Low-density lipoprotein receptor-related protein 6 (Homo sapiens) (O75581 20-1613 partner limits assumed): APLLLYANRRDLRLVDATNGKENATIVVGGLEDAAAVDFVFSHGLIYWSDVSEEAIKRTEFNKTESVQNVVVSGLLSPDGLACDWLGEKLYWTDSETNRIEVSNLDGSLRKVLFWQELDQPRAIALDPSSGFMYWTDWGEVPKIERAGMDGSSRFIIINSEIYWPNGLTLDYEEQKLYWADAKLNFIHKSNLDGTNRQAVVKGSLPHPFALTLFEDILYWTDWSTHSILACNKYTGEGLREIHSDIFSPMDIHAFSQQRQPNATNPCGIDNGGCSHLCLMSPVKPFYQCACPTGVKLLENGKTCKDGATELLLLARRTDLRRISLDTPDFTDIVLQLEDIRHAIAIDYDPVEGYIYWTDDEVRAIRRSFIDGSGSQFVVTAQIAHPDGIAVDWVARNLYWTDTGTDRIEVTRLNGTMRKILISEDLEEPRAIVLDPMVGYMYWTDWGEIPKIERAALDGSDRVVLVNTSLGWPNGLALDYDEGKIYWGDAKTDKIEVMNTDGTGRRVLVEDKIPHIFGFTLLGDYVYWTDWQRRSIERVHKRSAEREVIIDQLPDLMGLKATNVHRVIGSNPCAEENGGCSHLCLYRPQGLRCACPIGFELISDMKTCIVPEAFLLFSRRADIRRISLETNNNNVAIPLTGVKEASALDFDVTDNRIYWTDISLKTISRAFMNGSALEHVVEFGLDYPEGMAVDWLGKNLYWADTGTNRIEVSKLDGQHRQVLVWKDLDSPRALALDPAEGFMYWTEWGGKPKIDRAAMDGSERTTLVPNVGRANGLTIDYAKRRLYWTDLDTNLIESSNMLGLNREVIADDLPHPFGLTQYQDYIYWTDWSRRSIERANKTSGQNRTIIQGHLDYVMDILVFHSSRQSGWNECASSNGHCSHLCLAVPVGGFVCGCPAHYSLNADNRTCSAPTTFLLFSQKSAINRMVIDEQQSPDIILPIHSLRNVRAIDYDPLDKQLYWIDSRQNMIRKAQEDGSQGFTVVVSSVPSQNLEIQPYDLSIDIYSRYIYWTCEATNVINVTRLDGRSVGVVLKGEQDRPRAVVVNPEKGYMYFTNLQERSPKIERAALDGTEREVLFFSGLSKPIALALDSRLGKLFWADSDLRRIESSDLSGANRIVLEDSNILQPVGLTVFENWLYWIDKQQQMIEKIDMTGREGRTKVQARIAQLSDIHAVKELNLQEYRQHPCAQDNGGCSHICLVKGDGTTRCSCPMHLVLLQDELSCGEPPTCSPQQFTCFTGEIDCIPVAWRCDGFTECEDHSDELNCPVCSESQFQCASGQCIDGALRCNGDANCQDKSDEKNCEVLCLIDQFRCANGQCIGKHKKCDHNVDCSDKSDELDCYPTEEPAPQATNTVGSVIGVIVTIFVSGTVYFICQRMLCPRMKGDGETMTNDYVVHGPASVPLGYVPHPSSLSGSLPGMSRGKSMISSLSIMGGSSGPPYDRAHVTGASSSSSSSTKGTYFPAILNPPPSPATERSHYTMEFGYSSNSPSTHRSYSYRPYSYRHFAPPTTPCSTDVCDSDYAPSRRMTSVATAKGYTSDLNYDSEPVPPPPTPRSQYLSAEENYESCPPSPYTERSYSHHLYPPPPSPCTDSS
Sequence of Dickkopf-related protein 1/Low-density lipoprotein receptor-related protein 6 (Homo sapiens) (O94907 32-266 limits assumed): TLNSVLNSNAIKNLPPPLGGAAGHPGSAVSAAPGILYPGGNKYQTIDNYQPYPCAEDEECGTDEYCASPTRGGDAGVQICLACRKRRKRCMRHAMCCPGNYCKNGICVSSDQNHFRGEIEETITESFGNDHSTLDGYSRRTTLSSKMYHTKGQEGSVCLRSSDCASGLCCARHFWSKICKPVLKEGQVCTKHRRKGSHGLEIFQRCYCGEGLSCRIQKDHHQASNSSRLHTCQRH

| SMILES | inhibition [1] | viability at 24 h, 10 µM [2] | viability at 24 h, 100 µM [3] | Activity ([2]; cerebral cortex neuron, 24 h, 10 µM) | Activity ([3]; cerebral cortex neuron, 24 h, 100 µM) | inhibition [4] | IC50 [5] |
| --- | --- | --- | --- | --- | --- | --- | --- |
| CCCCCCOC(=O)c1cc(O)c(O)c2oc3cc(=[N+](C)C)ccc-3nc12 | Active | 100% | 100% | – | – | – | – |
| CN(C)c1ccc2nc3c(C(=O)O)cc(=O)c(O)c-3oc2c1 [listing 1 of 3 here] | – | – | – | 100% | 100% | – | – |
| CCCCOC(=O)c1cc(O)c(O)c2oc3cc(=[N+](C)C)ccc-3nc12 | Active | 100% | 100% | – | – | – | – |
| CN(C)c1ccc2nc3c(O)cc(=O)cc-3oc2c1 | Active | 100% | 100% | – | – | – | – |
| CC(C)OC(=O)c1cc(=O)c(O)c2oc3cc(N(C)C)ccc3nc1-2 | Active | 100% | 100% | – | – | Active | – |
| CCOC(=O)c1cc(O)c(O)c(O)c1 [ETHYLGALLATE] | Active | 100% | 100% | – | – | – | – |
| CCCCOC(=O)c1cc(=O)c(O)c2oc3cc(N(C)C)ccc3nc1-2 | Active | 100% | 100% | – | – | Active | – |
| COCCOC(=O)c1cc(=O)c(O)c2oc3cc(N(C)C)ccc3nc1-2 | Active | 100% | 100% | – | – | Active | – |
| CCCCOC(=O)c1cc(=O)c(O)c2oc3cc(N(CCC)CCC)ccc3nc1-2 | Active | 100% | 100% | – | – | – | – |
| CN(C)c1ccc2nc3c(C(=O)O)cc(=O)c(O)c-3oc2c1 [listing 2 of 3 here] | Active | – | – | – | – | Active | – |
| COCCOC(=O)c1cc(O)c(O)c2oc3cc(=[N+](C)C)ccc-3nc12 | Active | 100% | 100% | – | – | – | – |
| Cc1cc(=O)cc2oc3cc(N(C)C)ccc3nc1-2 | Active | 100% | 100% | – | – | – | – |
| COC(=O)c1cc(=O)c(O)c2oc3cc(N(C)C)ccc3nc1-2 | Active | 100% | 100% | – | – | Active | – |
| CCCCCCOC(=O)c1cc(=O)c(O)c2oc3cc(N(C)C)ccc3nc1-2 | Active | 100% | 100% | – | – | Active | – |
| CCOC(=O)c1cc(O)c(O)c2oc3cc(=[N+](C)C)ccc-3nc12 | Active | 100% | 100% | – | – | – | – |
| CCOC(=O)c1cc(=O)c(O)c2oc3cc(N(C)C)ccc3nc1-2 | Active | 100% | 100% | – | – | Active | – |
| CN(C)c1ccc2nc3c(C(=O)O)cc(=O)c(O)c-3oc2c1 [listing 3 of 3 here] | – | 100% | 100% | – | – | – | 3 µM |
| CN(C)c1ccc2nc3c(C(=O)OCc4ccccc4)cc(=O)c(O)c-3oc2c1 | Active | 100% | 100% | – | – | Active | – |
| CCCN(CCC)c1ccc2nc3c(C(=O)OC)cc(=O)c(O)c-3oc2c1 | Active | 100% | 100% | – | – | – | – |
| CN(C)c1ccc2nc3ccc(=O)c(O)c-3oc2c1 | Active | 100% | 100% | – | – | Active | – |
